Assay results published in ChEMBL document CHEMBL4823302, “Evaluation of γ-carboline-phenothiazine conjugates as simultaneous NMDA receptor blockers and cholinesterase inhibitors” (Bioorg Med Chem, 2021).

What was measured:
Acetylcholinesterase [1] = target: T1, Acetylcholinesterase (Homo sapiens, UniProt P22303); assay: Inhibition of recombinant human AChE expressed in HEK293 cells by Ellman's method; assay type: cell-based
[2] = target: T2, Glutamate NMDA receptor; GRIN1/GRIN2A (Homo sapiens, UniProt Q05586+Q12879); assay: Inhibition of human GluN1-1a/NR2A receptor expressed in transgenic mouse fibroblast cells assessed as inhibition of L-glutamate-induced excitotoxicity at 50 uM by measuring LDH activity by cell based assay
Summary of the method: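 Mouse fibroblasts stably expressing human GluN1-1a/2A or GluN1-1a/2B receptors were exposed to 10 μM L-glutamate plus glycine with test agent. Excitotoxicity was read as LDH activity in the medium. Agonists alone defined 100%; agonists plus 100 μM ketamine defined 0%. Percent inhibition at the single test concentration came from at least three independent experiments.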

Acetylcholinesterase [3] = target: T1, Acetylcholinesterase; assay: Inhibition of recombinant human AChE expressed in HEK293 cells at 50 uM by Ellman's method relative to control; assay type: cell-based
Cholinesterase = Cholinesterase (Equus caballus, UniProt P81908); assay: Inhibition of recombinant equine BChE by Ellman's method
[4] = Solubility of the compound at >= 50 uM; assay type: physicochemical
[5] = system: Glutamate NMDA receptor GRIN1/GRIN2B (Homo sapiens); assay: Inhibition of human GluN1-1a/NR2B receptor expressed in transgenic mouse fibroblast cells assessed as inhibition of L-glutamate-induced excitotoxicity at 20 uM by measuring LDH activity by cell based assay
[6] = Selectivity ratio of IC50 for recombinant human AChE to IC50 for equine BuChE
[7] = target: T2, Glutamate NMDA receptor; GRIN1/GRIN2A; assay: Inhibition of human GluN1-1a/NR2A receptor expressed in transgenic mouse fibroblast cells assessed as inhibition of L-glutamate-induced excitotoxicity by measuring LDH activity by cell based assay
Summary of the method: (§1)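 Stably transfected mouse fibroblasts expressing human GluN1-1a/2A or GluN1-1a/2B receptors; excitotoxicity induced with 10 μM L-glutamate plus 10 μM glycine and quantified as LDH activity in medium. Agonists without antagonist defined 100%; agonists plus 100 μM ketamine defined 0%. IC50 ± SD from at least three independent experiments.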

[8] = target: Glutamate NMDA receptor; GRIN1/GRIN2B (Homo sapiens, UniProt Q05586+Q13224); assay: Inhibition of human GluN1-1a/NR2B receptor expressed in transgenic mouse fibroblast cells assessed as inhibition of L-glutamate-induced excitotoxicity by measuring LDH activity by cell based assay; summary of the method: as §1
Acetylcholinesterase [9] = target: T1, Acetylcholinesterase; assay: Inhibition of recombinant human AChE expressed in HEK293 cells at 20 uM by Ellman's method relative to control; assay type: cell-based
[10] = Solubility of the compound in buffer at > 20 uM; assay type: physicochemical
[11] = target: Cholinesterase (Equus caballus) (UniProt P81908); assay: Inhibition of recombinant equine BChE at 20 uM by Ellman's method relative to control
Summary of the method: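 Ellman assay with equine BChE as enzyme, compound at single concentration as listed; percent inhibition relative to control, measured in triplicate.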

Chain of Glutamate NMDA receptor; GRIN1/GRIN2B (Q13224 whole entry, looked up, other chains not shown): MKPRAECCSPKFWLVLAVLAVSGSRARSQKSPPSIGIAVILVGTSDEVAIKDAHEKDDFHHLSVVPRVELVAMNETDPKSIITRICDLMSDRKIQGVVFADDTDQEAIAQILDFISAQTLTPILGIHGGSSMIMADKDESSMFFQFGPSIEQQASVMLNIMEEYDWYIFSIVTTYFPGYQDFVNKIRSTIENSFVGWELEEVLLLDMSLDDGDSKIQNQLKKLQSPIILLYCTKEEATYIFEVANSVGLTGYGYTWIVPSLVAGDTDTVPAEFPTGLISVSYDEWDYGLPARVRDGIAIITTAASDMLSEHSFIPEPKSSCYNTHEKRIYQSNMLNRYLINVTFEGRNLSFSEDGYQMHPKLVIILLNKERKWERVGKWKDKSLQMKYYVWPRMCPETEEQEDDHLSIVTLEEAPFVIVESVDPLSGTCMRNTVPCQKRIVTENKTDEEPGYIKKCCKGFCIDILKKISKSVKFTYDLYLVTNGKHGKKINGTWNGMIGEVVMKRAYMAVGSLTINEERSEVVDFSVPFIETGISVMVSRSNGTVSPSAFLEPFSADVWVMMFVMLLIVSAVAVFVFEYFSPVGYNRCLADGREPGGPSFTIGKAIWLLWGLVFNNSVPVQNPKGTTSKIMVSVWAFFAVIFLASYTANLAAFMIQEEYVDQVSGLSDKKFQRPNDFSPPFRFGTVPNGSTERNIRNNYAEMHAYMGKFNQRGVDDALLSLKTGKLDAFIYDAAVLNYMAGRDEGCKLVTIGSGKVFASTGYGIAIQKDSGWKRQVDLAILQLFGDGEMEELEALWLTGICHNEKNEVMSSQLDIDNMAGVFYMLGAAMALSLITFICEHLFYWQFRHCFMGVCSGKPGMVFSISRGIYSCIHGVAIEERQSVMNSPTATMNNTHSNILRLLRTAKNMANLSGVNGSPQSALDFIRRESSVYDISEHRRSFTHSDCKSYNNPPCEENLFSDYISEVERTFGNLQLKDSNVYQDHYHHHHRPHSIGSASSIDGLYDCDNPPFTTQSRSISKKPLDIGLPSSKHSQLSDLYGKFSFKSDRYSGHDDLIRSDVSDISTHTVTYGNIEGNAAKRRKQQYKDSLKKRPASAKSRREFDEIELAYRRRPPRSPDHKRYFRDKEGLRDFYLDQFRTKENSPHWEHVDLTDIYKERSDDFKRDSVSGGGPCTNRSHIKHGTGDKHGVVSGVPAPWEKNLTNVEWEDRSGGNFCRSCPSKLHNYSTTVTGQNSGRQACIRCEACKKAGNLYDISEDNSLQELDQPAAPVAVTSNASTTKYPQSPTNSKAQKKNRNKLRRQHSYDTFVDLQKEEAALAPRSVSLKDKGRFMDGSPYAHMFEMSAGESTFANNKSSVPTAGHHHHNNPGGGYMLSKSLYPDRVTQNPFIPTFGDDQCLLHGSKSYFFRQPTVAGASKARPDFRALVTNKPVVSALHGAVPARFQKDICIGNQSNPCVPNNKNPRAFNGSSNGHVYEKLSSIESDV
Chain of Cholinesterase (P81908 whole entry): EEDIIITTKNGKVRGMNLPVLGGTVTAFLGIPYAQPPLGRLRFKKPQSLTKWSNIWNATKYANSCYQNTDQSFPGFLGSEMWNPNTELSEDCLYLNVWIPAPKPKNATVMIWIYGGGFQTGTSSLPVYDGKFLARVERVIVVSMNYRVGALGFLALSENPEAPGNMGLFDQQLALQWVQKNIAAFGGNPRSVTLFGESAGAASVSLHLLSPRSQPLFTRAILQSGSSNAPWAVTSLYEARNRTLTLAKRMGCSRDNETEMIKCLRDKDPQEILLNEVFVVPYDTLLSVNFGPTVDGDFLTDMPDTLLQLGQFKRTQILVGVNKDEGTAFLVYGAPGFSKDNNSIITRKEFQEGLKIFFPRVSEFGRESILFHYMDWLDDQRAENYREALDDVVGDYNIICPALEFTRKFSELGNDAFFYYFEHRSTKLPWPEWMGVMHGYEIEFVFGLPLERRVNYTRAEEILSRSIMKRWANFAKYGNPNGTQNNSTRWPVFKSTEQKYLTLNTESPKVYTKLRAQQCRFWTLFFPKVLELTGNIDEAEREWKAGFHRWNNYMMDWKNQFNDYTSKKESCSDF
T1 sequence (P22303 whole entry): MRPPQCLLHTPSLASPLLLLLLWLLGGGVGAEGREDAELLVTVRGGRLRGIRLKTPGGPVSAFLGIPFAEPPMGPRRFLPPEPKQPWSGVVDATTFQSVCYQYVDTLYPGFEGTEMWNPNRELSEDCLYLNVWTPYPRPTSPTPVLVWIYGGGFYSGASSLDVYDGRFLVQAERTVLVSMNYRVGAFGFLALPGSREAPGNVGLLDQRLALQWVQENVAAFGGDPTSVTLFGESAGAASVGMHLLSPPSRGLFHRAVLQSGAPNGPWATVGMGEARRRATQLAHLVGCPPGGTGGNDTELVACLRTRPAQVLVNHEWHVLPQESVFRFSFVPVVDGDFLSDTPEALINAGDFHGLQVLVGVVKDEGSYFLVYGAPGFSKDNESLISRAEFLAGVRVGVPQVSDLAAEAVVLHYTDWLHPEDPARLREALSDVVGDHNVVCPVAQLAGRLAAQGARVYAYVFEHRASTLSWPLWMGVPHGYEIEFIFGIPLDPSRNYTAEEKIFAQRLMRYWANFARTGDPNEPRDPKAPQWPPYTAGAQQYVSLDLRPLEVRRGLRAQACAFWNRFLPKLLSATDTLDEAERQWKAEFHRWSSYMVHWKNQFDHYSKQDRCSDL
Chain of Cholinesterase (Equus caballus) (P81908 whole entry): as the sequence (P81908 whole entry) above

SMILES | IC50 (Acetylcholinesterase [1]) [nM] | inhibition [2] [%] | inhibition (Acetylcholinesterase [3]) [%] | IC50 (Cholinesterase) [nM] | solubility [4] | inhibition [5] [%] | Ratio IC50 [6] | IC50 [7] [nM] | IC50 [8] [nM] | inhibition (Acetylcholinesterase [9]) [%] | solubility [10] | inhibition [11] [%]
C[n+]1ccc2c(c1)c1ccccc1n2CCCCCCCCCn1c2ccccc2c2c[n+](C)ccc21 | 0.33 |  |  |  |  |  |  |  |  |  |  | 
CN1CCc2[nH]c3ccccc3c2C1 |  | < 50 | < 50 | 6500 | Insoluble | < 50 |  |  |  |  |  | 
O=C(CCn1c2ccncc2c2cc(F)ccc21)N1c2ccccc2Sc2ccccc21 | 6200 |  |  | 8 |  |  | 775 | 1700 | 2700 |  |  | 
Cc1ccc2[nH]c3cc[n+](C)cc3c2c1.[I-] | 9100 | < 50 |  | 5500 | Insoluble | < 50 |  |  |  |  |  | 
Cc1ccc2c(c1)c1c[n+](C)ccc1n2CCC(=O)N1c2ccccc2Sc2ccccc21 | 1100 |  |  | 32 |  |  |  | 900 | 500 |  |  | 
O=C(CCn1c2ccccc2c2cnccc21)N1c2ccccc2Sc2ccccc21 | 2300 |  |  | 8 |  |  |  | 4200 | 3000 |  |  | 
CN1CCc2c(c3ccccc3n2CCC(=O)N2c3ccccc3Sc3ccccc32)C1 | 7800 | < 50 |  | 170 | Insoluble | < 50 |  |  |  |  |  | 
C[n+]1ccc2c(c1)c1ccccc1n2CCC(=O)N1c2ccccc2Sc2ccccc21 | 2200 |  |  | 41 |  |  |  | 2400 | 1400 |  |  | 
COc1ccc2[nH]c3ccncc3c2c1 | 49600 | < 50 |  | 12600 | Insoluble | < 50 |  |  |  |  |  | 
Cc1ccc2[nH]c3ccncc3c2c1 | 35400 | < 50 |  | 1400 | Insoluble | < 50 |  |  |  |  |  | 
C[n+]1ccc2c(c1)c1cc(F)ccc1n2CCC(=O)N1c2ccccc2Sc2ccccc21 | 2600 |  |  | 32 |  |  |  | 3000 | 2100 |  |  | 
COc1cc2c(cc1OC)C(=O)C(CC1CCN(Cc3ccccc3)CC1)C2 (stereo not drawn) |  | < 50 |  |  |  |  |  |  |  |  |  | 
c1ccc2c(c1)Nc1ccccc1S2 [PHENOTHIAZINE] |  | < 50 |  |  |  |  |  |  |  | < 30 | Insoluble | < 50
Fc1ccc2[nH]c3c(c2c1)CN(Cc1ccccc1)CC3 | 17600 | < 50 |  | 2100 | Insoluble | < 50 |  |  |  |  | Insoluble | 
c1ccc2c(c1)[nH]c1ccncc12 | 21400 | < 50 |  | 1200 | Insoluble |  |  |  |  |  |  | 
Fc1ccc2[nH]c3ccncc3c2c1 | 11400 | < 50 |  | 550 | Insoluble | < 50 |  |  |  |  |  | 
COc1ccc2[nH]c3cc[n+](C)cc3c2c1.[I-] | 14700 | < 50 |  | 9800 | Insoluble | < 50 |  |  |  |  |  | 
CN1CCc2c(c3ccccc3n2CCCCCCCCCn2c3c(c4ccccc42)CN(C)CC3)C1 |  | < 50 |  |  |  | < 50 |  |  |  |  |  | 
COc1ccc2[nH]c3c(c2c1)CN(Cc1ccccc1)CC3 | 52700 | < 50 |  | 6300 | Insoluble | < 50 |  |  |  |  |  | 
Cn1ccc2nc3ccccc3c-2c1.I | 8700 | < 50 |  | 890 | Insoluble | < 50 |  |  |  |  |  | 
C[n+]1ccc2[nH]c3ccc(F)cc3c2c1.[I-] | 1900 | < 50 |  | 2700 | Insoluble | < 50 |  |  |  |  |  | 
[Br-].c1ccc(C[n+]2ccc3[nH]c4ccccc4c3c2)cc1 | 8600 | < 50 |  | 1900 | Insoluble | < 50 |  |  |  |  |  | 
O=C(CCn1c2ccccc2c2c[n+](Cc3ccccc3)ccc21)N1c2ccccc2Sc2ccccc21 | 2200 |  |  | 11 |  |  |  | 1000 | 900 |  |  | 
Cc1ccc2[nH]c3c(c2c1)CN(Cc1ccccc1)CC3 | 35100 | < 50 |  | 1400 | Insoluble | < 50 |  |  |  |  |  | 
c1ccc2c(c1)c1cnccc1n2CCCCCCCCCn1c2ccccc2c2cnccc21 | 80 | < 50 |  |  |  | < 50 |  |  |  |  |  | 
COc1ccc2c(c1)c1c[n+](C)ccc1n2CCC(=O)N1c2ccccc2Sc2ccccc21 | 5300 |  |  | 41 |  |  |  | 400 | 200 |  |  | 
COc1ccc2c(c1)c1cnccc1n2CCC(=O)N1c2ccccc2Sc2ccccc21 | 540 |  |  | 37 |  |  |  | 800 | 600 |  |  | 
c1ccc(CN2CCc3[nH]c4ccccc4c3C2)cc1 | 20400 | < 50 |  | 6500 | Insoluble | < 50 |  |  |  |  |  | 
Cc1ccc2c(c1)c1cnccc1n2CCC(=O)N1c2ccccc2Sc2ccccc21 | 510 |  |  | 16 |  |  |  | 1300 | 1500 |  |  | 
